Compound activity from PubChem BioAssay.
RGS4 block: inhibitors of human RGS4. B-score at 10 µM. 0.45% of 310,000 active. P49798. HEK293 M3R/RGS4 inducible, Fluo-4 calcium flux; stronger effect = higher value; triggered by carbachol at its EC20;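 active = B-score, a plate-corrected calcium signal, over three deviations above library mean, with baseline fluorescence within five deviations of library mean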;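 also: RGS4 expression induced by doxycycline in cells with stable M3 receptor; B-score is computed from the integrated fluorescence ratio over baseline after carbachol; higher B-score means a larger calcium signal and so more RGS4 inhibition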
MrgX1 allo act: human MrgX1 positive allosteric modulation, primary screen; Q96LB2; 0.63% of 310,000 active; MrgX1-HEK293, Fluo-4 calcium flux, FDSS; stronger effect = higher value; B-score at 10 µM;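 active = plate-corrected calcium response at least 3 library SD above typical, normal starting fluorescence, not activating the receptor alone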;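 also: compound read alongside a low EC10 to EC30 dose of BAM8-22 agonist; peak minus trough fluorescence over baseline measured at the second addition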
KCC2 mod: KCC2 (human) Cl- transport modulation; Q9H2X9; B-score of Tl+ flux slope (higher = more flux/activation; lower = inhibition) at 10 µM; KCC2 cells, thallium flux FluoZin-2 fluorescence; 2.2% of 190,000 active; AID 1456;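 active = thallium flux slope and its plate-corrected score both differing from the plate sample mean at a set confidence after two filtering rounds, in either direction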;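 also: slope of fluorescence scaled to starting intensity during 10 to 20 s after thallium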
Target sequence (Q9H2X9 whole entry, looked up): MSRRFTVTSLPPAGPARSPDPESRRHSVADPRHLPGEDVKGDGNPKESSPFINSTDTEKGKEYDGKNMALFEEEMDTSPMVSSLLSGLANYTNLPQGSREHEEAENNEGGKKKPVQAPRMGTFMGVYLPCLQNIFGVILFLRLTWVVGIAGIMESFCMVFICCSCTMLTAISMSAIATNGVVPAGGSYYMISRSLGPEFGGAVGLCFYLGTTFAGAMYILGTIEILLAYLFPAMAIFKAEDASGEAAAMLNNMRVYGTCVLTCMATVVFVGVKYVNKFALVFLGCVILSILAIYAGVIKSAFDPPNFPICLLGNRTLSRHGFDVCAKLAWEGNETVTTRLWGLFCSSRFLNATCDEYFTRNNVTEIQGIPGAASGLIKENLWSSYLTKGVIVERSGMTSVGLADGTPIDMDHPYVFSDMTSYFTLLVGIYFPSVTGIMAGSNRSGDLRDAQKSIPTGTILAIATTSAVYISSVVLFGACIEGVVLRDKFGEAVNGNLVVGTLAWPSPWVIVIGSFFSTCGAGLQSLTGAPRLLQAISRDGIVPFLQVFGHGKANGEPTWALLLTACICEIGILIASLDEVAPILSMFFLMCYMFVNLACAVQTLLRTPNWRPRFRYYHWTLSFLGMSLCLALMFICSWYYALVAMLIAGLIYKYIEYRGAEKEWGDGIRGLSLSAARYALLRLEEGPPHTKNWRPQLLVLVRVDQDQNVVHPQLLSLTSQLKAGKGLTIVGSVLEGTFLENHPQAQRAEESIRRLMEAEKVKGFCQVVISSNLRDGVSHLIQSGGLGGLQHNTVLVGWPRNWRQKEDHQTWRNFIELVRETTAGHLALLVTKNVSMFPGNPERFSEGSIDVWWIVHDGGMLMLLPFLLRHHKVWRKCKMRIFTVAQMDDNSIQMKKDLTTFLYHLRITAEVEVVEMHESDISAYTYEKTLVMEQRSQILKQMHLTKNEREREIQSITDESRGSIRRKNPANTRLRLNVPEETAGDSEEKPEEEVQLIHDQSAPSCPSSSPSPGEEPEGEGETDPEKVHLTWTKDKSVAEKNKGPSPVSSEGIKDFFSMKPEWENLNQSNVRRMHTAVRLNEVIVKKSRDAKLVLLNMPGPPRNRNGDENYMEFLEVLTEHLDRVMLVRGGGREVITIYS
MrgX1 antag: blocks BAM8-22 activation of human MrgX1 receptor; Q96LB2; MRGX1-HEK293 calcium flux, Fluo-4, BAM8-22 antagonism; stronger effect = lower value; 1.3% of 310,000 active; B-score at 10 µM;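 active = calcium-response B-score plate-corrected more than 3 library SD below zero, starting fluorescence within 5 deviations, no agonist response on first addition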;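 also: peak minus trough fluorescence over baseline after final BAM8-22 challenge near maximal dose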
RGS4 pot: RGS4 potentiation or activation | B-score at 10 µM | HEK293 M3R/inducible RGS4, carbachol calcium flux Fluo4; stronger effect = lower value | AID 463111 | 0.92% of 310,000 active;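 active = B-score of the integrated calcium signal more than 4 SD below the library mean, with starting fluorescence not abnormally high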;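 also: negative B-score means reduced calcium response which marks RGS4 activation or potentiation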
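System – HEK293 FlpIn-TREx cells, stable M3R, doxycycline-inducible RGS4 · Reagent – ECmax carbachol challenge · Times – compound preincubation 20 min at room temperature before agonist · Technique – Fluo4 fluorescence kinetic imaging of calcium · Measure – B score of integrated Fluo4 ratio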
MrgX1 agonist: human MrgX1 receptor agonism, primary screen; B-score at 10 µM; MrgX1-HEK293 cells, Fluo-4 calcium fluorescence, agonist mode; stronger effect = higher value; 0.44% of 310,000 active; AID 588627; Q96LB2;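 active = calcium response B-score plate-corrected fluorescence ratio at least 3 library SD, with starting fluorescence B-score inside 5 SD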
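times = overnight plating, then 30 min 37 °C plus 30 min room-temperature dye loading | assay system = stable human MrgX1 HEK293 cell line | input = fifteen thousand cells per well | signal = kinetic calcium dye fluorescence, Fluo-4 NW | dosing = compound delivered in addition one of three | read-out = B-scored fluorescence response ratio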
MrgX1 ant reconf: confirmation of human MrgX1 receptor antagonists; shares compounds with MrgX1 antag; MrgX1-HEK293, BAM8-22 calcium flux, Fluo-4; stronger effect = lower value; remaining BAM8-22 calcium response % of control (stronger effect = lower value), % at 10 µM; 19% of 2,300 active; AID 602420;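 active = remaining agonist calcium response no higher than 100% minus 3 SD of agonist-only control wells, with starting fluorescence near control levels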;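 also: agonist BAM8-22 given at a near maximal EC90 to ECmax level; peak minus minimum fluorescence divided by baseline after agonist addition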
HEK293 Ca flux: activity in parental HEK293 cells lacking MrgX1; shares compounds with MrgX1 antag; Fluo-4 calcium fluorescence, FDSS; fluorescence ratio F(max-min)/F0 at 10 µM; 2% of 4,000 active;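 active = duplicate-averaged calcium fluorescence ratio at least three times the standard deviation of buffer wells, a nonspecific response in parental cells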
HEK293 Ca counter: activity in parental HEK293 cells without MrgX1; shares compounds with MrgX1 antag; parental HEK293 calcium flux, Fluo-4 fluorescence ratio; stronger effect = higher value; fluorescence ratio F(max-min)/F0 at 10 µM; 0.4% of 4,000 active;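 active = calcium fluorescence ratio, averaged over duplicates, at least 3 SD of the buffer-well ratio, meaning a nonspecific response in receptor-free cells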;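 also: untransfected parental HEK293 lacking MrgX1 used as counterscreen for MrgX1 allosteric activators; fluorescence change taken during the second addition on a kinetic imager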
HEK293 Ca cntr2: activity in parental HEK293 cells lacking MrgX1 receptor. shares compounds with MrgX1 antag. Fluo-4 calcium fluorescence (FDSS); stronger effect = higher value. fluorescence ratio F(max-min)/F0 at 10 µM. 8.7% of 4,000 active;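 active = calcium fluorescence ratio at least three times the spread of buffer wells, meaning a non-specific response in parental cells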
* marks the source's active call; other numbers are inactive results; i = inactive; · = no result shown. An excerpt weighted towards active compounds, which were near 4.7% of everything screened.

SMILES	RGS4 block	MrgX1 allo act	KCC2 mod	MrgX1 antag	RGS4 pot	MrgX1 agonist	MrgX1 ant reconf	HEK293 Ca flux	HEK293 Ca counter	HEK293 Ca cntr2
O=C(CSc1ccccn1)Nc1nc2ccccc2s1	i	i	-1.3	-7.6*	i	i	85%*	i	i	i
O=c1[nH]c(-c2ccccc2)cs1	i	i	-0.3	i	i	i	·	·	·	·
Cc1cc(=O)n2c3ccccc3n(CC(O)CN3CCN(CCO)CC3)c2c1C#N (centres undefined)	i	i	0.025	i	i	i	·	·	·	·
CCOC(=O)N1CCC(N2CCN(Cc3ccc(F)c(F)c3)C(CCO)C2)CC1 (centres undefined)	i	i	-1	i	i	i	·	·	·	·
O=[N+]([O-])c1ccc(N2N=C(c3ccccc3)CC2c2ccccc2O)cc1 (centres undefined)	i	i	·	-16*	-9.3*	i	i	0.56*	i	i
CSc1nc2ccc(NC(=O)C3CCCO3)cc2s1 (centres undefined)	i	i	·	-6.8*	i	i	i	i	i	i
O=S1(=O)CCOC[C@H](c2ccccc2)N1Cc1ccccc1F	i	i	·	-6.5*	i	i	i	i	i	i
CCCC1C(C#N)=C(N)Oc2n[nH]c(C(C)(C)C)c21 (centres undefined)	i	i	-1.7	-5.1*	i	i	i	i	i	i
CCN(CC(=O)Nc1c(F)cccc1F)C(=O)c1ccc2ncsc2c1	i	i	·	i	i	i	·	·	·	·
Cc1ccc(NC(=O)Nc2nnc(-c3ccncc3)s2)cc1C	i	i	0.44	-6.1*	i	i	64%*	i	i	i
Cc1ccc(-c2c[nH]c(=S)n2-c2ccccc2F)cc1	i	i	3	i	i	i	·	·	·	·
CC(C)OCCCNC(=O)c1cn(C)c2ccc(S(=O)(=O)N(C)C3CCCCC3)cc2c1=O	i	i	·	i	i	i	·	·	·	·
CCCCn1c(NC(=O)c2ccco2)c(S(=O)(=O)c2ccc(C)cc2)c2nc3ccccc3nc21	i	·	-0.97	·	i	·	·	·	·	·
CCOc1ncccc1C(=O)NNC(=O)c1ccccc1-n1cccc1	i	i	·	i	i	i	·	·	·	·
CCOc1ccccc1NC(=O)NC(C)c1ccc2c(c1)OCO2 (centres undefined)	i	i	·	i	i	i	·	·	·	·
O=C(CNC(=O)OCc1ccccc1)Oc1ccc2ccc(=O)oc2c1	i	i	·	i	i	i	·	·	·	·
CCOc1cc(S(=O)(=O)NCc2cccnc2)c(C)cc1C	i	i	·	-4.9*	i	i	i	i	i	i
COc1cc(Cl)c(C)cc1NC(=O)COC(=O)C1=COCCO1	i	i	·	i	i	i	·	·	·	·
O=C(c1ccco1)N1CCN(C(=O)c2ccccc2Oc2ccccc2)CC1	i	i	-0.0027	-4.6*	i	i	79%*	i	i	i
CNCCCOc1ccc2c(c1)CCC2	i	i	2.1	-5*	i	i	i	i	i	i
O=C(NCN1C(=O)C2C3C=CC(C3)C2C1=O)Nc1nncs1 (centres undefined)	i	i	1.6	-4.6*	i	i	85%*	i	i	i
